Source: PubChem BioAssay
HTR1E agonist: activates the human 5-HT1E serotonin receptor; activation, % at 6 µM; P28566; CHO 5-HT1E Ga15 NFAT-bla reporter, FRET; 0% DMSO wells, 100% control agonist wells; 0.69% of 65,000 active;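 active means activation above a set limit, the screen-wide mean activation plus 3 SD, cut at about 8.5% in these data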;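 further: 100% = positive control agonist at 1 µM giving full maximal response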
5-HT1A blocker: blocks the human serotonin 5-HT1a receptor; P08908; CHO 5-HT1a Ga15 NFAT-bla reporter, antagonist mode; inhibition, % at 10 µM; 0.68% of 62,000 active;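 active means inhibition above the mean of all tested compounds plus 3 SD, cut at about 43% in these data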;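 further: receptor stimulated by 5-CT agonist at 100 nM near EC80; beta-lactamase reporter measured by ratiometric fluorescence of a cleavable substrate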
Target sequence (P08908 whole entry, looked up): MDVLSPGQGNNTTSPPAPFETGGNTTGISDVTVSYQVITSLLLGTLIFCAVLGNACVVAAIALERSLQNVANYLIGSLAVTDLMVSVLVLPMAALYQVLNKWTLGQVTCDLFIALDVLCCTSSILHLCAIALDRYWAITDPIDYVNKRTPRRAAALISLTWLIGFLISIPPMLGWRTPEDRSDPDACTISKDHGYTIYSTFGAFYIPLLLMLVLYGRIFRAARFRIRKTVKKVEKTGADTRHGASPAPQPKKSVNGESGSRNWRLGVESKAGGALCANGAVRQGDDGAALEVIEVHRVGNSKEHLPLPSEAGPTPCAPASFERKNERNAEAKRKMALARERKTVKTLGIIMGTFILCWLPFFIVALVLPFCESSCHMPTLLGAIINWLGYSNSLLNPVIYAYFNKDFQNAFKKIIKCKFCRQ
S1P3 ag: S1P3 (human) receptor agonism. S1P3 NFAT-BLA reporter cells, FRET ratio; relative to 1 µM S1P, basal subtracted. activation, % at 4.5 µM. 0.1% of 60,000 active. Q99500;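 active means activation above the screen-wide mean plus 3 SD, cut at about 4.5% in these data, passing the limit was not always enough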
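Measure – % activation relative to 1 µM S1P (100%), per plate · System – stable CHO line with human S1P3, Gα16, NFAT-BLA reporter · Timing – cells plated overnight, compound 4 h 37 °C, substrate 2 h RT · Technique – fluorescent BLA substrate, ex 405 nm, em 460/535 nm ratio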
5HT1a ag: agonists of human 5-HT1a serotonin receptor. P08908. CHO 5-HT1a Ga15 NFAT-bla reporter, FRET ratio; 0% basal, 100% maximal reference agonist. activation, % at 10 µM. 0.56% of 65,000 active. AID 567;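 active means activation above the screen-wide mean activation plus 3 SD, cut at about 19% in these data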;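 further: 0% = DMSO wells and 100% = 5-CT at EC100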
S1P1 ag pot: activates or potentiates agonism at human S1P1 receptor; P21453; activation, % at 9.5 µM; 0.57% of 56,000 active; AID 449; S1P1 CRE-bla cells, forskolin, beta-lactamase FRET, potentiator mode; S1P1 agonist co-added at EC20, 2 nM; 100% = saturating reference agonist, 0% = basal;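 active means activation above a cutoff set at the mean activation of all tested compounds plus 3 SD, cut at about 54% in these data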;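 further: forskolin at 4 µM as EC80 and the EC20 agonist is SEW2871; 100% = SEW2871 at its EC100 plus forskolin at EC80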
HTR1E antagonist: 5-HT1E (human) receptor antagonism. P28566. CHO 5-HT1E Ga15 NFAT-bla reporter, FRET, antagonist. inhibition, % at 6 µM. 0.99% of 65,000 active;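 active means inhibition above a set limit, the mean inhibition across every tested compound plus 3 SD, cut at about 29% in these data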;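 further: signal is the 460 over 535 nm emission ratio of beta-lactamase substrate; 0% = agonist plus DMSO wells and 100% = wells without agonist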
* = called active by the depositor; · = no result given. A selection: hits, their analogues and other compounds. The true share with any hit is near 3%.

SMILES	HTR1E agonist	5-HT1A blocker	S1P3 ag	5HT1a ag	S1P1 ag pot	HTR1E antagonist
COc1ccccc1N1CCN(Cc2ccccc2Cl)CC1	8	20	-1	-1	-15	-1
CC(=NCc1ccco1)c1c(O)n(Cc2ccccc2)c(=O)[nH]c1=O	0	10	-1	-3	-16	2
Cc1ccc2c(c1)[C@@H]1CN(C)CC[C@@H]1N2C(=O)Nc1cccc(C(F)(F)F)c1	0	·	-5	0	8	1
COCCOC(=O)c1c(N)n(Cc2ccco2)c2nc3ccccc3nc12	0	·	-3	2	-25	11
O=C1CN=C(c2ccccc2)c2oc3ccc(Br)cc3c2N1	0	15	-1	0	-31	10
CCn1nc(-c2ccccc2)nc2c(=O)n(C)c(=O)nc1-2	2	85*	-2	9	73*	101*
Cc1ccc(-c2nc3ccccc3c(=O)n2-n2cccc2)cc1	1	-5	0	0	-23	-5
COc1ccccc1N1CCN(Cc2ccccc2F)CC1	18*	6	-1	1	-20	-5
O=P(O)(O)C#Cc1ccccc1	-1	-9	-2	0	-2	0
COC(=O)CC1(CC(=O)OC)C(=O)NC(=O)NC1=O	0	-4	0	-3	2	-8
Cc1[nH]c2c(C(F)(F)F)cccc2c1CCN	67*	7	0	-1	16	22
CCOC(=O)C1C(=O)NC23CCCC2C1c1ccccc1O3 (configuration not stated)	-1	0	0	-3	-4	3
CN(C)P(=O)(C(Cl)=C(N1CCCCC1)N1CCCCC1)N(C)C	0	43*	-1	-6	1	0
O=C(NC[P+](=O)O)OCc1ccccc1	1	-4	1	-3	-18	-2
COc1cccc(N2CCN(Cc3cccc(Cl)c3)CC2)c1	0	-9	-2	2	-1	34*
Cc1ccc2c(c1)C1CN(C)CCC1N2C(=O)c1ccc(Br)o1 (configuration not stated)	0	60*	·	-3	·	-5
CC(C)OCCCNC(=O)c1c(N)n(Cc2cccs2)c2nc3ccccc3nc12	11*	-24	12*	41*	-244	-11
CN1C[C@H](CNC(=O)OCc2ccccc2)C[C@@H]2c3cccc4c3c(cn4C)C[C@H]21	22*	·	50	85*	-8	9
CC(C)OC(=O)c1c(N)n(Cc2ccco2)c2nc3ccccc3nc12	0	·	-4	6	-32	29*
Cc1nc2cc(C(F)(F)F)ccc2n1C1CCN(Cc2nnnn2Cc2cccs2)CC1	-1	-14	·	-1	·	9
CC(C)(C)c1nc(N2CCN(C(=O)c3ccco3)CC2)c2nnn(Cc3ccccc3Cl)c2n1	0	-5	0	4	13	-11
COc1ccccc1N1CCN(Cc2ccc(Br)s2)CC1	5	44*	-1	-2	-23	-4
CCn1c(O)c(C=NCCc2c[nH]c3ccccc23)c(=O)[nH]c1=O	17*	12	-1	0	-7	5
COc1ccc(C(=O)N2CCOCC2)cc1S(=O)(=O)N1CCC(C)CC1	0	-8	0	40*	·	-2
O=P(C(c1c[nH]c2ccccc12)N1CCOCC1)(N1CCOCC1)N1CCOCC1 (configuration not stated)	0	9	-1	-1	4	3
CC(C)(C)c1ccc(O)c(CN2CCN(c3ccccc3)CC2)c1	4	64*	0	-3	-38	-4
Cc1[nH]c2ccccc2c1C1=CCNCC1	91*	-16	0	0	15	-9
c1ccc2c(NC3=NCCS3)cccc2c1	0	14	0	-4	-22	-9
CN1CCN(c2nccc3c2ncn3C)CC1	9.8*	1	-1	-2	-25	-6
